Source: the M2OR odorant receptor database

What was measured:
Conditions in all cases: stereoisomer not certain
[1] = target: T1, OR52I1 (Homo sapiens) (UniProt Q8NGK6)
T1 sequence (whole entry): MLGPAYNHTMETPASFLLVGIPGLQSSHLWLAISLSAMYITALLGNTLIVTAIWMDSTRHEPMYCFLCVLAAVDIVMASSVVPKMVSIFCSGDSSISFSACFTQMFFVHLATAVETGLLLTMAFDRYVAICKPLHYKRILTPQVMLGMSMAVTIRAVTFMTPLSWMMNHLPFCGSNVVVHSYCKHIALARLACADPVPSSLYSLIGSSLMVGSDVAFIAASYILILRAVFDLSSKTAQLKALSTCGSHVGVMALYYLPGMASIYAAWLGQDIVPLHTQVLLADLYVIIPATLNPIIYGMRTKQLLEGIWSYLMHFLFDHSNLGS
Outline: (§1)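 Each receptor–molecule pair is labelled responsive or non-responsive (inactive) according to whether the original authors judged the measured signal statistically different from baseline. The data were taken from the main text and supplementary material of published papers and checked for typos and inconsistencies. Assay methods differed by source, with transient luciferase assays in mammalian cell lines being common.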

[2] = target: T2, OR52I2 (Homo sapiens) (UniProt Q8NH67)
T2 sequence (whole entry): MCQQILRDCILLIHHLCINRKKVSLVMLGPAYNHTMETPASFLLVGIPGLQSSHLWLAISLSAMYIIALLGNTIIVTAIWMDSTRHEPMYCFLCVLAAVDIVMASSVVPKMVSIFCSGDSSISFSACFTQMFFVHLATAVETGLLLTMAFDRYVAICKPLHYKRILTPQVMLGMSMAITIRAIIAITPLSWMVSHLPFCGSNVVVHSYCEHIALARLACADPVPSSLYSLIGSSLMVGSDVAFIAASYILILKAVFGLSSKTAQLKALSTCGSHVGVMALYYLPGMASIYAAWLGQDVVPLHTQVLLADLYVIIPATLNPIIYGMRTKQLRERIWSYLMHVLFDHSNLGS
Outline: as §1

[3] = target: OR52J3 (Homo sapiens) (UniProt Q8NH60)
Outline: as §1

[4] = target: T3, OR52K1 (Homo sapiens) (UniProt Q8NGK4)
T3 sequence (whole entry): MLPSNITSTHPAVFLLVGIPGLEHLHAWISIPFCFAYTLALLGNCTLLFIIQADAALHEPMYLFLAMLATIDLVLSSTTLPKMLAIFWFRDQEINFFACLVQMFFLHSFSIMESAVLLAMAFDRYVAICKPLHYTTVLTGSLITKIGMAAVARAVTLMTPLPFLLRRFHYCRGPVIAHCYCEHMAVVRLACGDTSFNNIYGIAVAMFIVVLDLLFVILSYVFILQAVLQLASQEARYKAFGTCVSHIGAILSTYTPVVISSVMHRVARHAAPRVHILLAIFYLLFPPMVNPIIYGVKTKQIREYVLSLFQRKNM
Outline: as §1

[5] = target: T4, OR52K2 (Homo sapiens) (UniProt Q8NGK3)
T4 sequence (whole entry): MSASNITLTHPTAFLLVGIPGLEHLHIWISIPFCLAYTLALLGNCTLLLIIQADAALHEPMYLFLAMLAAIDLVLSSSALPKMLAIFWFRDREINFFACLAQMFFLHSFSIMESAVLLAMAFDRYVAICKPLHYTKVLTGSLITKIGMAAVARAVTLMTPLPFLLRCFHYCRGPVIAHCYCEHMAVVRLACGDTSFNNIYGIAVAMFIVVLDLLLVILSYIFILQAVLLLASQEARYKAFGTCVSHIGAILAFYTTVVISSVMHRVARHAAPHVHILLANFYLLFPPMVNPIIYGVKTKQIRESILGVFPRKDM
Outline: as §1

[6] = target: T5, OR52L1 (Homo sapiens) (UniProt Q8NGH7)
T5 sequence (whole entry): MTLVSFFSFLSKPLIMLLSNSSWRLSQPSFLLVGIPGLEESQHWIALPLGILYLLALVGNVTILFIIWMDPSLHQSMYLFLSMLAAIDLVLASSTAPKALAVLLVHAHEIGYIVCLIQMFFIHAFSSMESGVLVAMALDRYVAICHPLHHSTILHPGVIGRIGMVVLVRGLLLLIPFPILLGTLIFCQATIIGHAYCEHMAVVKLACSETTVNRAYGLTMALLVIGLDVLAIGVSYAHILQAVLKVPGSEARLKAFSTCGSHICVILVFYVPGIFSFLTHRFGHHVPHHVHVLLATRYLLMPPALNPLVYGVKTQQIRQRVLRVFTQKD
Outline: as §1

[7] = target: T6, OR52M1 (Homo sapiens) (UniProt Q8NGK5)
T6 sequence (whole entry): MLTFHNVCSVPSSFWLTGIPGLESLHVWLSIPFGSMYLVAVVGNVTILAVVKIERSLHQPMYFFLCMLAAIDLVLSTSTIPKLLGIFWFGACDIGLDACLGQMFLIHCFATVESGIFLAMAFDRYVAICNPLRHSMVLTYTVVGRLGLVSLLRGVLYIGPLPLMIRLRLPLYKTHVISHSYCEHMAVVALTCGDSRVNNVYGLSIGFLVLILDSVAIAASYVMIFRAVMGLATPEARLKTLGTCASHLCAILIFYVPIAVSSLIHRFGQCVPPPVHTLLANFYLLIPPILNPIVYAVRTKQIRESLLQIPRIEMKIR
Outline: as §1

[8] = target: T7, OR52N1 (Homo sapiens) (UniProt Q8NH53)
T7 sequence (whole entry): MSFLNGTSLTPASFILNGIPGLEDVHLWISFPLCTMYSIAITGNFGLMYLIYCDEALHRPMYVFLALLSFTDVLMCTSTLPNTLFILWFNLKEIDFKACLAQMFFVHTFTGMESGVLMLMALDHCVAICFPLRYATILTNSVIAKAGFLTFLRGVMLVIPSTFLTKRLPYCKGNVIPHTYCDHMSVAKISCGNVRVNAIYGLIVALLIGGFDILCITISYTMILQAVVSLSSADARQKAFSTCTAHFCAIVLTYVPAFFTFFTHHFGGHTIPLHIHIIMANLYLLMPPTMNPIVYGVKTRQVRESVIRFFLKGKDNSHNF
Outline: as §1

[9] = target: T8, OR52N2 (Homo sapiens) (UniProt Q8NGI0)
T8 sequence (whole entry): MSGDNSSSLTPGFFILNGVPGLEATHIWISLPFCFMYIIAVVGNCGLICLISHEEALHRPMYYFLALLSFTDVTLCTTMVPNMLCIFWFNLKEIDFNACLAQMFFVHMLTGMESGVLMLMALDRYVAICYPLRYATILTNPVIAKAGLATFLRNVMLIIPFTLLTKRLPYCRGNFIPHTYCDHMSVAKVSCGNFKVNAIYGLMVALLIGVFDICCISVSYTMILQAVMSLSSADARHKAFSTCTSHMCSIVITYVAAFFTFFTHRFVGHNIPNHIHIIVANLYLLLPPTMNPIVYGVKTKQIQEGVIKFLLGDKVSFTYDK
Outline: as §1

[10] = target: T9, OR52N4 (Homo sapiens) (UniProt Q8NGI2)
T9 sequence (whole entry): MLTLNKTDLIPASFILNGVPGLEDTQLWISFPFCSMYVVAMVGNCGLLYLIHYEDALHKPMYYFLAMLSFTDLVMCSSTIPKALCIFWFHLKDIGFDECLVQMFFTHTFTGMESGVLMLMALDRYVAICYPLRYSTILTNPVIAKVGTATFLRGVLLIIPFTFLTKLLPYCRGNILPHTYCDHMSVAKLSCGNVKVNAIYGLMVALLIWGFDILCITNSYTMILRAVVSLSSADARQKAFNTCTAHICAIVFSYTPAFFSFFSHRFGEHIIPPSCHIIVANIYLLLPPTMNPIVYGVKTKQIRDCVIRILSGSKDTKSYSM
Outline: as §1

[11] = target: T10, OR52N5 (Homo sapiens) (UniProt Q8NH56)
T10 sequence (whole entry): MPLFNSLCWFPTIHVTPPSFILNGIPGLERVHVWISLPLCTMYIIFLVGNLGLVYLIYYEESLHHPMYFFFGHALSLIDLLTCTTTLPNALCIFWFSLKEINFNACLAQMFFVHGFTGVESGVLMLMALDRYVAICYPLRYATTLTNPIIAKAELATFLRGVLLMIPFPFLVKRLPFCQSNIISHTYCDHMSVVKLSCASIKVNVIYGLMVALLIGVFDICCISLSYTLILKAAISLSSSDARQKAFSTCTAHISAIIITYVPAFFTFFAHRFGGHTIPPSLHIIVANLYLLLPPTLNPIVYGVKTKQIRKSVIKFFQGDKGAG
Outline: as §1

[12] = target: T11, OR52R1 (Homo sapiens) (UniProt Q8NGF1)
T11 sequence (whole entry): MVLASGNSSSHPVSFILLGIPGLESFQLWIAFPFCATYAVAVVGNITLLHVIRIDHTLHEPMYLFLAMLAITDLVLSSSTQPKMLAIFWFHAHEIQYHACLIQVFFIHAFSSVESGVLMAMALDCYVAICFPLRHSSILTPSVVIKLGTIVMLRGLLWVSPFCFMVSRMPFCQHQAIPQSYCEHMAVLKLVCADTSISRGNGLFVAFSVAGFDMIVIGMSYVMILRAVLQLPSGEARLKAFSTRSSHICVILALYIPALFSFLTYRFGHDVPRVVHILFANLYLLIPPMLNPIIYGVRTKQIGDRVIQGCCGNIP
Outline: as §1

[13] = target: T12, OR52W1 (Homo sapiens) (UniProt Q6IF63)
T12 sequence (whole entry): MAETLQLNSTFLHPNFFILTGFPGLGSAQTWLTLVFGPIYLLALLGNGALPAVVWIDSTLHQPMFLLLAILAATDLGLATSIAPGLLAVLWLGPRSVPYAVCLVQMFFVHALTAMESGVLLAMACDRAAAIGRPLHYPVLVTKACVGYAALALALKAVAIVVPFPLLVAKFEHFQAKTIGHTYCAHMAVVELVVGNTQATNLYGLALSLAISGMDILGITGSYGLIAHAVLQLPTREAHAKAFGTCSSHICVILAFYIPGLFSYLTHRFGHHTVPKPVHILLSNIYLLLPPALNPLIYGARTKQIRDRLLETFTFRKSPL
Outline: as §1

[14] = target: T13, OR56A1 (Homo sapiens) (UniProt Q8NGH5)
T13 sequence (whole entry): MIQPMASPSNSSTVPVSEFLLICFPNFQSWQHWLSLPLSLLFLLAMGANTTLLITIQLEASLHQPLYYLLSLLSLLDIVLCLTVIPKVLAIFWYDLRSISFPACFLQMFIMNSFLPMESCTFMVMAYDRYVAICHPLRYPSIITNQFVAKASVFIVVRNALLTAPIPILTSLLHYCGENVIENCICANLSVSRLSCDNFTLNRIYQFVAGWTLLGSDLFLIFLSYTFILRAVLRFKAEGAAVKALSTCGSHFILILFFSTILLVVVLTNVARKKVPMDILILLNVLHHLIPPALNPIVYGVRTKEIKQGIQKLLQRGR
Outline: as §1

[15] = target: T14, OR56A3 (Homo sapiens) (UniProt Q8NH54)
T14 sequence (whole entry): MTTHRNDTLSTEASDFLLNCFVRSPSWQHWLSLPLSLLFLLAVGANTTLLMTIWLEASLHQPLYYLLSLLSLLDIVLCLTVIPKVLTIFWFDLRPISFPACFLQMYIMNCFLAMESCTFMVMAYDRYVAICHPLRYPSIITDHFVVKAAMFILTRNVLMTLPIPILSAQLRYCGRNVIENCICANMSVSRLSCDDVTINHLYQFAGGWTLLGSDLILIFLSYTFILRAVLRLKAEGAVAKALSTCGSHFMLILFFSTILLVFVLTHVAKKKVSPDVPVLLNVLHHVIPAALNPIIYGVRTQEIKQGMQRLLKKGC
Outline: as §1

[16] = target: T15, OR56A5 (Homo sapiens) (UniProt P0C7T3)
T15 sequence (whole entry): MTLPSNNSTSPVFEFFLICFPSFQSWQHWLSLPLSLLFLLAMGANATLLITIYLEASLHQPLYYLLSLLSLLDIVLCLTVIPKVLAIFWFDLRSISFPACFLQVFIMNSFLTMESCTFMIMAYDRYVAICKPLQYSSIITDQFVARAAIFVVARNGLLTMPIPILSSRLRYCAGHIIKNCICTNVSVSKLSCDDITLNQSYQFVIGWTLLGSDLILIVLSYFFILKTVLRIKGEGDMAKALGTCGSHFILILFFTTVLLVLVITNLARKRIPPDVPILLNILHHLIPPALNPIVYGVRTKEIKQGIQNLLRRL
Outline: as §1

[17] = target: T16, OR56B1 (Homo sapiens) (UniProt Q8NGI3)
T16 sequence (whole entry): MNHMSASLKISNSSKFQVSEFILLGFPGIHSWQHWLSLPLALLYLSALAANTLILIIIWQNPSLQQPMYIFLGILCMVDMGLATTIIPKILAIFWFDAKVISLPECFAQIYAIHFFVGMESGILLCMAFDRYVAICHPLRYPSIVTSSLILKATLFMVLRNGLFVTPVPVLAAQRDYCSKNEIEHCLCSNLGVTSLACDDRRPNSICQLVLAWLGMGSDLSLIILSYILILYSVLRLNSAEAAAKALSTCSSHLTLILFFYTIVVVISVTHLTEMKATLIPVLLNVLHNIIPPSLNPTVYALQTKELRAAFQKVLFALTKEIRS
Outline: as §1

Measured: odorant receptor agonist call

Chain of OR52J3 (Homo sapiens) (Q8NH60 whole entry): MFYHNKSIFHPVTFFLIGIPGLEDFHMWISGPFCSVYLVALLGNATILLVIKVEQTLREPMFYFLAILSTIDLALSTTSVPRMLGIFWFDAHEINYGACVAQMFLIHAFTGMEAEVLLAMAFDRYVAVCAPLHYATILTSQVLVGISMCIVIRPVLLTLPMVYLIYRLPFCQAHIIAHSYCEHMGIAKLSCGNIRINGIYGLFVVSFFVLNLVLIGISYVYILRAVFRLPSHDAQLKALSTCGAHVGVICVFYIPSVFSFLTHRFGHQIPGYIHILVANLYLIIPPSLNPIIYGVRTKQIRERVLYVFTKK

CCC1OC(C)=C(O)C1=O (configuration not stated)
inactive: [1] | [2] | [3] | [4] | [5] | [6] | [7] | [8] | [9] | [10] | [11] | [12] | [13] | [14] | [15] | [16] | [17]
